≈ marks a conversion by molar mass, not a printed value.
Key:
Format in all cases: functional
Details in all cases: read-out: ED50 (the source's name)
A549 = experiment: Cytotoxicity against human A549 cells by MTT assay
Summary of the method: (§1)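 Growth inhibition of cancer cells read by a modified MTT colorimetric method, following a previously described procedure. P-388 cells were obtained from an academic laboratory; A549 and HT-29 cells came from the American Type Culture Collection.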

HT-29 = experiment: Cytotoxicity against human HT-29 cells by MTT assay; summary of the method: as §1
P388 = experiment: Cytotoxicity against mouse P388 cells by MTT assay; summary of the method: as §1

With `C=C1CC/C=C(\C)C(=O)C[C@@H]2[C@@H]1CC2(C)C` [BUDDLEDIN C] as the compound, how does the EC50 (A549) read?
Its EC50 is 3.8 µg/mL (≈ 17.4 µM).

And the EC50 (HT-29)?
The EC50 was 3.6 µg/mL (≈ 16.5 µM).

And the EC50 (P388)?
Its EC50 is 4.6 µg/mL (≈ 21.1 µM).

What does the source list for `C=C1CC/C=C(/C)C(=O)C[C@@H]2[C@@H]1CC2(C)C` [BUDDLEDIN D]?
EC50 (A549): 8.9 µg/mL (≈ 40.8 µM); EC50 (HT-29): 6.6 µg/mL (≈ 30.2 µM); EC50 (P388): 6.3 µg/mL (≈ 28.9 µM)

Which EC50 (A549) does the source give for `C=C1CC[C@H]2O[C@]2(C)[C@@H](O)C[C@@H]2[C@@H]1CC2(C)C` [SUBEROSOL A] here?
The EC50 was over 50 µg/mL.

And the EC50 (HT-29)?
Its EC50 is over 50 µg/mL.

What about the EC50 (P388) of the same compound?
Its EC50 is 3.8 µg/mL (≈ 16.1 µM).

Which results are given for `C=C1CC[C@H]2O[C@]2(C)[C@H](O)C[C@@H]2[C@@H]1CC2(C)C` [SUBEROSOL B]?
EC50 (A549): > 50 µg/mL; EC50 (HT-29): > 50 µg/mL; EC50 (P388): 7.4 µg/mL (≈ 31.3 µM)

What does the source list for `C=C1CC/C=C(\C)[C@H](O)C[C@@H]2[C@@H]1CC2(C)C` [SUBEROSOL C]?
EC50 (A549): 5.6 µg/mL (≈ 25.4 µM); EC50 (HT-29): 2.3 µg/mL (≈ 10.4 µM); EC50 (P388): 2.1 µg/mL (≈ 9.53 µM)

Which results are given for `C=C1CC/C=C(/C)[C@@H](O)C[C@@H]2[C@@H]1CC2(C)C` [SUBEROSOL D]?
EC50 (A549): 4.2 µg/mL (≈ 19.1 µM); EC50 (HT-29): 3.8 µg/mL (≈ 17.2 µM); EC50 (P388): 3.3 µg/mL (≈ 15 µM)

Source: ChEMBL document CHEMBL1150594, “Suberosols A-D, four new sesquiterpenes with beta-caryophyllene skeletons from a Taiwanese gorgonian coral Subergorgia suberosa” (2002)
